Reference: paper PMC11015380 (Heliyon, 2024)

Tests used:
AGS (G12D) = assay: WST cell viability assay, AGS cells; format: cell-based; conditions: Homo sapiens, 72 h, read-out: IC50 AGS (G12D)
AsPC1 (G12D) = assay: WST cell viability assay, AsPC1 cells; format: cell-based; conditions: Homo sapiens, ASPC1, 72 h, read-out: IC50 AsPC1 (G12D)
Hek293 (Normal) = assay: WST cell viability assay, Hek293 cells; format: cell-based; conditions: Homo sapiens, HEK293, 72 h, read-out: IC50 Hek293 (Normal)
SNU1197 (G12D) = assay: WST cell viability assay, SNU1197 cells; format: cell-based; conditions: 72 h, read-out: IC50 SNU1197 (G12D)
AGS cells = assay: Annexin V-FITC/PI apoptosis detection assay, AGS cells; format: cell-based; conditions: AGS, 0, 2.5, and 5 μM, 24 h, flow cytometry
Outline: (§1)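 AGS or MKN1 cells were seeded at 3–5 × 10^5 cells/well in 6-well plates and grown overnight. They were treated with test compound at 0, 2.5 or 5 μM for 24 h. Cells were harvested, PBS-washed and resuspended in 1X binding buffer.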

[1] = system: MKN1 (KRAS wild-type) cells; assay: Annexin V-FITC/PI apoptosis detection assay, MKN1 cells; format: cell-based; conditions: MKN1, 0, 2.5, and 5 μM, 24 h, flow cytometry
Outline: as §1

[2] = biological target: KRAS-GTP (active KRAS) in AGS cells (Homo sapiens, UniProt P01116, G12D); assay: GST-RBD pulldown assay, AGS cells; format: cell-based; conditions: 5 or 7.5 μM, 24 h
Outline: (§2)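 AGS or MKN1 cells were exposed to DMSO or test compound (0, 5, 7.5 μM) for 24 h and lysed in 1X passive lysis buffer. Lysate (400 μg protein) was incubated overnight with glutathione–GST-RBD to capture GTP-bound KRAS. Pulled-down protein was immunoblotted with anti-KRAS antibody, and band intensity was quantified (n = 2).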

[3] = biological target: KRAS-GTP (active KRAS) in MKN1 cells (Homo sapiens, UniProt P01116); assay: GST-RBD pulldown assay, MKN1 cells; format: cell-based; conditions: MKN1, 5 or 7.5 μM, 24 h
Outline: as §2

[4] = system: pERK, pAKT, pS6, cleaved PARP in AGS cells; assay: Immunoblotting of KRAS downstream signals and PARP, AGS cells; format: cell-based; conditions: 5 or 7.5 μM, 24 h
Outline: (§3)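 Cells (3–5 × 10^5/well, 6-well plates) were grown overnight, then given DMSO or test compound at 5 or 7.5 μM for 24 h. Lysis was in RIPA with protease/phosphatase inhibitors, with BCA protein assay. Equal protein was run on 8–12% SDS-PAGE and transferred to nitrocellulose. Blots were blocked in 5% milk/TBST, probed overnight at 4 °C (ERK, pERK, AKT, pAKT, S6, pS6, PARP), then HRP secondary 1 h, ECL. Bands were normalised to β-actin (n = 2).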

[5] = system: KRAS downstream proteins, including PARP, in MKN1 cells; assay: Immunoblotting of KRAS downstream signals and PARP, MKN1 cells; format: cell-based; conditions: MKN1, 5 or 7.5 μM, 24 h
Outline: as §3

AsPC1 tumor = assay: In vivo antitumor efficacy study, AsPC1 xenograft; set-up: species or system female BALB/c nude mice; conditions: 15 mg/kg i.p. once daily for 14 days
Outline: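 Female BALB/c nude mice (5–6 weeks) received 5.0 × 10^6 AsPC1 cells s.c. into the right hind flank in PBS. At tumour volume >100 mm3, mice were randomised to vehicle or test compound at 15 mg/kg i.p. once daily for 14 days (10% DMSO, 40% PEG300, 5% Tween-80, 45% saline; 200 μL/mouse). Tumours were measured by caliper thrice weekly and body weight twice weekly. TGI (%) = (1 − RTVtreatment/RTVcontrol) × 100, with RTV relative to day 0.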

IC50 (AGS (G12D)) [µM] | IC50 (AsPC1 (G12D)) [µM] | IC50 (SNU1197 (G12D)) [µM] | KRAS-GTP levels [2] | KRAS-GTP protein expression [3] | SMILES | IC50 (Hek293 (Normal)) [µM] | proportion of early (LR) and late apoptotic (UR) cells (AGS cells) | apoptosis [1] | pERK, pAKT, and pS6 levels [4] | levels of cleaved PARP ([4]; versus DMSO-treated group) | KRAS downstream proteins, including PARP, expression [5] | body weight change during treatment (AsPC1 tumor) | TGI (tumor growth inhibition) (AsPC1 tumor; day 14) [%]
3.3 ± 0.6 | 10.9 ± 0.4 | – | – | – | Cc1nc(-c2ccc(Cl)cc2)nc(N2CCC3(CC2)CNC3)c1Cc1ccccc1 [PY1-2, 7-(5-benzyl-2-(4-chlorophenyl)-6-methylpyrimidin-4-yl)-2,7-diazaspiro[3.5]nonane, 2,2,2-trifluoroacetic acid] | 9.1 ± 0.7 | – | – | – | – | – | – | –
3.2 ± 0.4 | 5.9 ± 0.3 | 3.8 ± 0.8 | significantly downregulated | no protein expression changes | Cl.c1ccc(CN(Cc2ccccc2)c2nc(N3CCC4(CC3)CNC4)c3ncn(Cc4ccccc4)c3n2)cc1 [PU1-1, N,N,9-tribenzyl-6-(2,7-diazaspiro[3.5]nonan-7-yl)-9H-purin-2-amine hydrogen chloride] | 9.2 ± 0.2 | increased | did not show significant apoptosis | significantly decreased | significantly increased | no protein expression changes | no noticeable weight loss | 42
0.0065 | 0.062 | 0.037 | – | – | C#Cc1c(F)ccc2cc(O)cc(-c3ncc4c(N5CC6CCC(C5)N6)nc(OC[C@@]56CCCN5C[C@H](F)C6)nc4c3F)c12 [MRTX1133, reference compound] | 19.7 | – | – | – | – | – | – | –
